Activity calls are given as the source filed them. The rule behind the calls is not given here.
Legend:
Quadruplex DNA [1] = experiment: Effect on human Tel23 G4 quadruplex DNA architecture at 10 mol.equiv by circular dichroism spectral analysis; format: nucleic-acid assay
In short: (§1)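 CD spectra of 15 μM G4s or 30 μM hairpin in 20 mM K phosphate pH 7.0 with 5 mM KCl, after annealing. Recorded at 20 °C over 230–360 nm, three scans averaged, buffer baseline subtracted. Ligand was added at 10 mol equiv to the folded DNA from a 10 mM DMSO stock.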

Quadruplex DNA [2] = experiment: Effect on c-Kit2 G4 quadruplex DNA architecture at 10 mol.equiv by circular dichroism spectral analysis; format: nucleic-acid assay; in short: as §1
Quadruplex DNA [3] = experiment: Effect on c-Myc G4 quadruplex DNA architecture at 10 mol.equiv by circular dichroism spectral analysis; format: nucleic-acid assay; in short: as §1
Quadruplex DNA [4] = experiment: Effect on c-Kit1 G4 quadruplex DNA architecture at 10 mol.equiv by circular dichroism spectral analysis; format: nucleic-acid assay; in short: as §1
Quadruplex DNA [5] = experiment: Stabilization of human Tel23 G4 quadruplex DNA assessed as change in melting temperature at 10 mol.equiv by circular dichroism melting assay; format: nucleic-acid assay
In short: (§2)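 CD melting from 20 to 100 °C at 1 °C/min, monitored at 264 nm (c-Kit1, c-Kit2, c-Myc, Tel23-p), 287 nm (Tel23-h) or 280 nm (hairpin). Ligand was at 10 mol equiv with folded DNA (15 μM G4, 30 μM hairpin). ΔTm is Tm with ligand minus Tm without, from curve fits, averaged over triplicates.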

Quadruplex DNA [6] = experiment: Stabilization of c-Kit2 G4 quadruplex DNA assessed as change in melting temperature at 10 mol.equiv by circular dichroism melting assay; format: nucleic-acid assay; in short: as §2
Quadruplex DNA [7] = experiment: Stabilization of parallel Tel23 G4 quadruplex DNA assessed as change in melting temperature at 10 mol.equiv by circular dichroism melting assay; format: nucleic-acid assay; in short: as §2
[8] = Effect on hairpin-duplex DNA architecture at 10 mol.equiv by circular dichroism spectral analysis; in short: as §1
Quadruplex DNA [9] = experiment: Stabilization of c-Myc G4 quadruplex DNA assessed as change in melting temperature at 10 mol.equiv by circular dichroism melting assay; format: nucleic-acid assay; in short: as §2
Quadruplex DNA [10] = experiment: Effect on parallel Tel23 G4 quadruplex DNA architecture at 10 mol.equiv by circular dichroism spectral analysis; format: nucleic-acid assay; in short: as §1
Quadruplex DNA [11] = experiment: Stabilization of c-Kit1 G4 quadruplex DNA assessed as change in melting temperature at 10 mol.equiv by circular dichroism melting assay; format: nucleic-acid assay; in short: as §2
[12] = Stabilization of hairpin-duplex DNA assessed as change in melting temperature at 10 mol.equiv by circular dichroism melting assay; in short: as §2
U2OS [13] = experiment: Cytotoxicity against human U2OS cells assessed as reduction in cell viability incubated for 1 hr followed by 48 hrs of recovery in drug free medium by MTT assay; format: functional, cell-based
In short: (§3)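 Cells grown in DMEM with 10% FBS and 1% glutamine at 37 °C, 5% CO2, and seeded 25 × 10^4 per well. Treatment began 24 h after seeding and lasted 1 or 24 h, followed by 48 h in drug-free medium. MTT was added for 1 h at 37 °C, then DMSO solubilization and absorbance at 595 nm. IC50 came from linear regression; two independent experiments, each in triplicate.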

U2OS [14] = experiment: Induction of genome instability in human U2OS cells assessed as increase in micronuclei formation at 10 uM incubated for 24 hrs by immunofluorescence microscopy; format: functional, cell-based
In short: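 U2OS cells were treated for 24 h, fixed in 4% paraformaldehyde, permeabilized with 0.5% Triton X-100, and stained with DAPI. Micronuclei were counted per 100 cells.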

Quadruplex DNA [15] = experiment: Stabilization of G4 quadruplex DNA in human U2OS cells assessed as increase in number of G4 foci at 10 uM incubated for 24 hrs by immunofluorescence microscopy; format: cell-based
U2OS [16] = experiment: Cytotoxicity against human U2OS cells assessed as reduction in cell viability incubated for 24 hrs followed by 48 hrs of recovery in drug-free medium by MTT assay; format: functional, cell-based; in short: as §3
HeLa [17] = experiment: Cytotoxicity against human HeLa cells assessed as reduction in cell viability incubated for 1 hr followed by 48 hrs of recovery in drug free medium by MTT assay; format: functional, cell-based; in short: as §3
Quadruplex DNA [18] = experiment: Stabilization of G4 quadruplex DNA in human U2OS cells assessed as colocalization of TRF2/[…] foci at 10 uM incubated for 24 hrs by immunofluorescence microscopy (reference value: 18.4 +/- 2.81%); format: cell-based
U2OS [19] = experiment: Induction of DNA:RNA hybrid formation in human U2OS cells assessed as increase in R loop formation at 10 uM incubated for 30 mins by S9.6 immunofluorescence microscopy; format: functional, cell-based
In short: (§4)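 U2OS cells were treated at 10 μM for 5–60 min, 24 h after seeding, then fixed in cold methanol and permeabilized with acetone. Stained with S9.6 antibody and anti-nucleolin. The nucleolar signal was subtracted from total nuclear S9.6 fluorescence, and values were normalized to the untreated mean; two biological replicates.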

Quadruplex DNA [20] = experiment: Stabilization of G4 quadruplex DNA in human U2OS cells assessed as TRF2 foci per cell at 10 uM incubated for 24 hrs by immunofluorescence microscopy (reference value: 15.8 +/- 2.6%); format: cell-based
U2OS [21] = experiment: Induction of DNA damage in human U2OS cells assessed as increase in phosphorylated 53BPI foci colocalization with gammaH2AX foci at 10 uM incubated for 4 hrs by immunofluorescence microscopy; format: functional, cell-based
In short: (§5)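 U2OS cells were treated with 10 μM for 4 h, pre-extracted 3 min with CSK buffer containing 0.5% Triton X-100, and fixed in 2% paraformaldehyde. Co-stained 1 h for 53BP1 and γH2AX, with DAPI counterstain. Foci were counted per nucleus and normalized to the untreated mean, across three biological replicates.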

U2OS [22] = experiment: Induction of DNA damage in human U2OS cells assessed as increase in gammaH2AX phosphorylation at S139 at 10 uM incubated for 4 hrs by immunofluorescence microscopy; format: functional, cell-based; in short: as §5
HeLa [23] = experiment: Cytotoxicity against human HeLa cells assessed as reduction in cell viability incubated for 24 hrs followed by 48 hrs of recovery in drug free medium by MTT assay; format: functional, cell-based; in short: as §3
U2OS [24] = experiment: Induction of DNA:RNA hybrid formation in human U2OS cells assessed as increase in R loop formation at 10 uM incubated for 60 mins by S9.6 immunofluorescence microscopy; format: functional, cell-based; in short: as §4

Activity (Quadruplex DNA [1]) | Activity (Quadruplex DNA [2]) | Activity (Quadruplex DNA [3]) | Activity (Quadruplex DNA [4]) | Activity (Quadruplex DNA [5]) | Activity (Quadruplex DNA [6]) | Activity (Quadruplex DNA [7]) | Activity [8] | Activity (Quadruplex DNA [9]) | Activity (Quadruplex DNA [10]) | Activity (Quadruplex DNA [11]) | ΔTm [12] [°C] | Compound | other results
inactive | inactive | inactive | inactive | Active | Active | Active | inactive | Active | inactive | Active | > 2 | N=C(N)N/N=C/c1cccc(/C=C2/C(=O)Nc3ccc(Cl)cc32)c1 | –
inactive | inactive | inactive | inactive | Active | Active | Active | inactive | Active | inactive | Active | > 2 | O=C1Nc2ccc(Cl)cc2/C1=C\c1cccc(/C=N/NC2=NCCN2)c1 | –
inactive | inactive | inactive | inactive | Active | Active | Active | inactive | Active | inactive | Active | > 2 | Cc1cc2c(cc1O)/C(=C\c1cccc(/C=N/NC(=N)N)c1)C(=O)N2 | –
inactive | inactive | inactive | inactive | Active | Active | Active | inactive | Active | inactive | Active | – | Cc1cc2c(cc1O)/C(=C\c1cccc(/C=N/NC3=NCCN3)c1)C(=O)N2 | Activity [12]: Active
inactive | inactive | inactive | inactive | Active | Active | Active | inactive | Active | inactive | Active | > 2 | O=C1Nc2c(ccc3ccccc23)/C1=C\c1cccc(/C=N/NC2=NCCN2)c1 | –
inactive | inactive | inactive | inactive | Active | Active | Active | inactive | Active | inactive | Active | – | N=C(N)N/N=C/c1c(Cl)n(C/C=C/c2ccccc2)c2ccccc12 | Activity [12]: Active
inactive | inactive | inactive | inactive | Active | Active | Active | inactive | Active | inactive | Active | – | N=C(N)N/N=C/c1cn(C/C=C/c2ccccc2)c2ccccc12 | Activity [12]: Active
inactive | inactive | inactive | inactive | Active | Active | Active | inactive | Active | inactive | Active | > 2 | N=C(N)N/N=C/c1cccc(/C=C2/C(=O)Nc3c2ccc2ccccc32)c1 | –

Continued, compound first:

Compound | Activity (Quadruplex DNA [1]) | Activity (Quadruplex DNA [2]) | Activity (Quadruplex DNA [3]) | Activity (Quadruplex DNA [4]) | Activity (Quadruplex DNA [5]) | Activity (Quadruplex DNA [6]) | Activity (Quadruplex DNA [7]) | Activity [8] | Activity (Quadruplex DNA [9]) | Activity (Quadruplex DNA [10]) | Activity (Quadruplex DNA [11]) | ΔTm [12] [°C] | other results
N=C(N)N/N=C/c1cn(Cc2ccccc2)c2ccccc12 | inactive | inactive | inactive | inactive | Active | Active | Active | inactive | Active | inactive | Active | > 2 | –
N=C(N)N/N=C/c1c(-c2ccccc2)nc2nc(N)ccn12 | inactive | inactive | inactive | inactive | inactive | inactive | inactive | inactive | inactive | inactive | inactive | – | IC50 (U2OS [13]): > 100 µM; Activity (U2OS [14]): Active; Activity (Quadruplex DNA [15]): inactive; IC50 (U2OS [16]): > 50 µM; IC50 (HeLa [17]): > 100 µM; Activity (Quadruplex DNA [18]): 10.1%; Activity (U2OS [19]): Active; Activity (Quadruplex DNA [20]): 15.3%; Activity (U2OS [21]): Active; Activity (U2OS [22]): Active; IC50 (HeLa [23]): > 50 µM; Activity [12]: inactive; Activity (U2OS [24]): Active
COc1cc2c(/C=N/NC(=N)N)c(Cl)[nH]c2cc1C | inactive | inactive | inactive | inactive | Active | Active | Active | inactive | Active | inactive | Active | > 2 | –
COc1cc2c(/C=N/NC(=N)N)c(Cl)n(C)c2cc1C | inactive | inactive | inactive | inactive | Active | Active | Active | inactive | Active | inactive | Active | > 2 | –
COc1cc2c(/C=N/NC(=N)N)c[nH]c2cc1C | inactive | inactive | inactive | inactive | Active | Active | Active | inactive | Active | inactive | Active | > 2 | –
CN(C)c1ccc(Nc2c3ccc(NC(=O)CCN4CCCC4)cc3nc3cc(NC(=O)CCN4CCCC4)ccc23)cc1 | – | – | – | – | – | – | – | – | – | – | – | – | Activity (Quadruplex DNA [15]): Active; Activity (Quadruplex DNA [18]): 15.2%; Activity (Quadruplex DNA [20]): 19.1%
Nc1ccn2c(/C=N/NC3=NCCN3)c(-c3ccccc3)nc2n1 | inactive | inactive | inactive | inactive | Active | Active | Active | inactive | Active | inactive | Active | > 2 | –
